Experiments:
[1] = Solubility of the compound in DMSO; type: physicochemical
[2] = biological target: T1, Glycogen [starch] synthase, liver (Homo sapiens) (UniProt P54840); assay: Activation of insulin-stimulated glycogen synthase in human HepG2 cells at MNTD using [U-14C]UDP glucose as substrate preincubated for 18 hrs followed by insulin stimulation and measured after 15 mins by beta-counting method relative to control; type: cell-based
T1 sequence (whole entry): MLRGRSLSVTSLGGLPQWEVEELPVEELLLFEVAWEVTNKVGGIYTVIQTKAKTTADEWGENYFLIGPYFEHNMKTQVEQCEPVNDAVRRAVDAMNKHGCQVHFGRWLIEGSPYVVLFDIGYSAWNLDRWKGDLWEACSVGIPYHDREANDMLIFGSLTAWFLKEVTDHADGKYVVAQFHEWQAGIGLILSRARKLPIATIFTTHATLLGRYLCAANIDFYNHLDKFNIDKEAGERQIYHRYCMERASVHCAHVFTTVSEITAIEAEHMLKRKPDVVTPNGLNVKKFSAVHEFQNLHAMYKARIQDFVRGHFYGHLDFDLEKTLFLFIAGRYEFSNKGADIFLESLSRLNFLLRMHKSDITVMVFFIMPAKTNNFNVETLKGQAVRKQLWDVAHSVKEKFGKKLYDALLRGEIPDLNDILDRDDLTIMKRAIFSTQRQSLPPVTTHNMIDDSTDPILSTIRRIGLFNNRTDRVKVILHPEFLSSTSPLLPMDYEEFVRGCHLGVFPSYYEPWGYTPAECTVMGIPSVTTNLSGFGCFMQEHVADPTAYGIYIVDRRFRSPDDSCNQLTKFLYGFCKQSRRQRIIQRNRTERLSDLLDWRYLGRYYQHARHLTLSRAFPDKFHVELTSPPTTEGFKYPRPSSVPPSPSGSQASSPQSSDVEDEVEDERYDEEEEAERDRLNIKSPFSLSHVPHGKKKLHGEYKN

[3] = biological target: T2, Glycogen [starch] synthase, liver (Homo sapiens, UniProt P54840); assay: Activation of insulin-stimulated glycogen synthase in human HepG2 cells using [U-14C]UDP glucose as substrate preincubated for 18 hrs followed by insulin stimulation and measured after 15 mins by beta-counting method; type: cell-based
T2 sequence (P54840 whole entry): T1 sequence (whole entry)

[4] = biological target: T3, Glucose-6-phosphatase catalytic subunit 1 (Rattus norvegicus) (UniProt P43428); assay: Inhibition of glucose-6-phosphatase in rat […] cells at MNTD using glucose-6-phosphate as substrate preincubated overnight followed by substrate addition and measured after 40 mins relative to control; type: cell-based
T3 sequence (whole entry): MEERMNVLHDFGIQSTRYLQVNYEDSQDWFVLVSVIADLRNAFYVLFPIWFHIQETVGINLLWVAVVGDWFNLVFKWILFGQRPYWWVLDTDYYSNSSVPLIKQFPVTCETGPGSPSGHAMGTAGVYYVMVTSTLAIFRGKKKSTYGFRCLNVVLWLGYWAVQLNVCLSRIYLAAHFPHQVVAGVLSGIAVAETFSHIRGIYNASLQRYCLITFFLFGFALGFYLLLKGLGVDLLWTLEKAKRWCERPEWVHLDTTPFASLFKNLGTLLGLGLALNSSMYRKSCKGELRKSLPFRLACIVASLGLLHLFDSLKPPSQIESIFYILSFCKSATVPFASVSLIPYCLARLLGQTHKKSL
Outline: (§1)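 H4IIE rat hepatoma cells at 90% confluence treated overnight at maximal nontoxic concentration, 0.1% DMSO vehicle. Lysis in phosphate buffer with 0.05% Triton; lysate incubated with glucose-6-phosphate buffer 40 min at 37 °C. Released glucose read by glucose kit against standard curve, normalized to BCA protein; percent change from vehicle. Means of three experiments in triplicate.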

[5] = biological target: T4, Glycogen synthase kinase-3 (Homo sapiens) (UniProt P49840+P49841); assay: Activation of GSK3 phosphorylation in human HepG2 cells at MNTD after 18 hrs by Western blot analysis relative to control; type: cell-based
Outline: (§2)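 Confluent H4IIE rat hepatoma cells (DMEM, 10% FBS) or HepG2 human hepatoma cells (DMEM/F12, 10% FBS) exposed 18 h to samples at maximal nontoxic concentration, 0.1% DMSO vehicle; RIPA lysates, 40 μg protein by SDS-PAGE, nitrocellulose blotting, 5% milk block. Antibodies against p-Akt Thr308/Akt, p-AMPKα Thr172/AMPK, p-GSK-3 Ser9/GSK-3, HRP secondary, ECL detection. Phospho/total ratio relative to DMSO; three independent passages.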

Rattus norvegicus = species: Rattus norvegicus; assay: Activation of AMPK in rat […] cells assessed as increase AMPK phosphorylation at MNTD after 18 hrs by Western blot analysis relative to control; type: cell-based; outline: as §2
[6] = biological target: RAC-alpha serine/threonine-protein kinase (Rattus norvegicus) (UniProt P47196); assay: Activation of Akt in rat […] cells assessed as increase in ratio of phosphorylated Akt to total AKt level at MNTD after 18 hrs by Western blot analysis relative to control; type: cell-based; outline: as §2
[7] = biological target: T5, Glucose-6-phosphatase catalytic subunit 1 (Rattus norvegicus, UniProt P43428); assay: Inhibition of glucose-6-phosphatase in rat H42E cells using glucose-6-phosphate as substrate preincubated overnight followed by substrate addition and measured after 40 mins; type: cell-based; outline: as §1
T5 sequence (P43428 whole entry): T3 sequence (whole entry)

[8] = biological target: T4, Glycogen synthase kinase-3 (Homo sapiens); assay: Activation of GSK3 in human HepG2 cells assessed as increase in ratio of phosphorylated GSK3 to total GSK3 level at MNTD after 18 hrs by Western blot analysis relative to control; type: cell-based; outline: as §2

T4 sequence (P49840 whole entry, looked up): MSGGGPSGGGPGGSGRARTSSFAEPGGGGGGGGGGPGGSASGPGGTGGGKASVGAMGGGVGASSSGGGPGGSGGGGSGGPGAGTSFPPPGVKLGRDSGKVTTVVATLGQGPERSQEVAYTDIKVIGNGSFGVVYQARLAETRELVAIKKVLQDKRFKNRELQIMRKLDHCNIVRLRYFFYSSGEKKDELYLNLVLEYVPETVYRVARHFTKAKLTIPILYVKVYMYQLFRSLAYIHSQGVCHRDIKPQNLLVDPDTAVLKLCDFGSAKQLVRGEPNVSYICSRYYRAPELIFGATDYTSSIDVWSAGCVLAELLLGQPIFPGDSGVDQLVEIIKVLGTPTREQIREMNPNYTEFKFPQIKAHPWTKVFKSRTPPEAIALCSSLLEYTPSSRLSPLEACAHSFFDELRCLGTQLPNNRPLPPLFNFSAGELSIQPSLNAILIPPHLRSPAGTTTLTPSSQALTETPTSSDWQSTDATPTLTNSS
T4 sequence (P49841 whole entry, looked up): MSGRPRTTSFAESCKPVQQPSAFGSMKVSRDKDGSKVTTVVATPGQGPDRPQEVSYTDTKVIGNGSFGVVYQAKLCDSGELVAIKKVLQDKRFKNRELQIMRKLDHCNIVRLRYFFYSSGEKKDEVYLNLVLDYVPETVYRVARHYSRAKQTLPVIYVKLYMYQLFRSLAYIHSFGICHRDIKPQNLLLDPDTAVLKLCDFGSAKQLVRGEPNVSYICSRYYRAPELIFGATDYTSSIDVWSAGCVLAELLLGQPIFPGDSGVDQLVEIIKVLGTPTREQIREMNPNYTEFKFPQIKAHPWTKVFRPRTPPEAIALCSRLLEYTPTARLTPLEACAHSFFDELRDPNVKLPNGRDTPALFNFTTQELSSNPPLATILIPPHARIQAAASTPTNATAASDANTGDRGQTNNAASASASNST
Chain of RAC-alpha serine/threonine-protein kinase (Rattus norvegicus) (P47196 whole entry): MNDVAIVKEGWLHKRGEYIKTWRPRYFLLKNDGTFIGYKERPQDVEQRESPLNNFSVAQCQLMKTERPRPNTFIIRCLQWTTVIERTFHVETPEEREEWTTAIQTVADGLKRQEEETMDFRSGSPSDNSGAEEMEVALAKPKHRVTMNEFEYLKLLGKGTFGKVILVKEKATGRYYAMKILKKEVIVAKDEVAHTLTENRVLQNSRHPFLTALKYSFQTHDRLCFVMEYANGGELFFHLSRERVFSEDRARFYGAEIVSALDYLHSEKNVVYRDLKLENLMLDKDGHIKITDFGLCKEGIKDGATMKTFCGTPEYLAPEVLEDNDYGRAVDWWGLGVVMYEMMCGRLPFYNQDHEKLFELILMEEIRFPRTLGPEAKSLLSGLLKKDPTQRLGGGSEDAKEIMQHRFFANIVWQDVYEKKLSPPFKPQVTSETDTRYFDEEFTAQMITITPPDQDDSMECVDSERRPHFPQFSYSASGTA

Row | Structure (SMILES) | fold change (FC) [2] | EC50 [3] [µM] | inhibition [4] [%] | fold change (FC) [5] | fold change (FC) [6] | IC50 [7] [µM] | fold change (FC) [8] | solubility [1] | fold change (FC) (Rattus norvegicus)
1 | CC[C@H](CC[C@@H](C)[C@H]1CC[C@H]2[C@@H]3CC=C4C[C@@H](O)CC[C@]4(C)[C@H]3CC[C@]12C)C(C)C [BETA-SITOSTEROL] | – | – | – | – | – | – | – | Insoluble | –
2 | CC[C@H](/C=C/[C@@H](C)[C@H]1CC[C@H]2[C@@H]3CC=C4C[C@@H](O)CC[C@]4(C)[C@H]3CC[C@]12C)C(C)C [STIGMASTEROL] | – | – | – | – | – | – | – | Insoluble | –
3 | COc1cc(/C=C/C(=O)O[C@H]2[C@H](OC(C)=O)C[C@]3(C)[C@H]4CC=C5[C@H]6[C@](C(=O)O)(CC[C@@H](C)[C@@]6(C)O)CC[C@@]5(C)[C@]4(C)CC[C@H]3C2(C)C)ccc1O | 1.5 to 3.5 | 4.1 | 18 to 32 | 2 | 2.2 to 4.8 | 4.8 | – | – | 2.2 to 3.5
4 | C[C@H]1[C@H](C)CC[C@]2(C(=O)O)CC[C@]3(C)C(=CC[C@@H]4[C@@]5(C)CC[C@H](O)C(C)(C)[C@@H]5CC[C@]43C)[C@H]12 | 1.5 to 3.5 | – | 18 to 32 | 2 | 2.2 to 4.8 | – | – | – | 2.2 to 3.5

Further lines, with some results ahead:

Row | fold change (FC) [2] | EC50 [3] [µM] | inhibition [4] [%] | fold change (FC) [5] | fold change (FC) [6] | IC50 [7] [µM] | fold change (FC) [8] | Structure (SMILES) | solubility [1] | fold change (FC) (Rattus norvegicus)
5 | 1.5 to 3.5 | – | 18 to 32 | – | 2.2 to 4.8 | – | 1.8 | COc1cc(/C=C/C(=O)O[C@H]2[C@H](O)C[C@]3(C)[C@H]4CC=C5[C@H]6[C@](C(=O)O)(CC[C@@H](C)[C@@]6(C)O)CC[C@@]5(C)[C@]4(C)CC[C@H]3C2(C)C)ccc1O | – | 2.2 to 3.5
6 | – | – | – | 2 | – | – | – | NC(=O)c1ncn([C@@H]2O[C@H](CO)[C@@H](O)[C@H]2O)c1N | – | –

Source: ChEMBL document CHEMBL4411265, “Bioactive Pentacyclic Triterpenes from the Root Bark Extract of Myrianthus arboreus, a Species Used Traditionally to Treat Type-2 Diabetes” (J Nat Prod, 2018)
